CYP2C9 inhib – blockers of cytochrome P450 2C9 activity – biochemical, luminescence, ADME assay, primary screen; P11712; inhibition, % at 5 µM; 96,000 compounds, 20% hits; CYP2C9 Supersomes, luciferin-H conversion;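 active = blocking of liver enzyme CYP2C9 beyond about 50% at 5 µM, limit read from the data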
CYP2C19 activ – human CYP2C19 activators, primary screen, biochemical, luminescence | recombinant CYP2C19, luciferin-H EGE luminescence; active compounds read high; 0 = fully inhibited enzyme, 1 = untreated enzyme | activation factor at 5 µM | 96,000 tested, under 10 active;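 active = activation factor of at least 2 at 5 µM in the primary screen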
Target sequence (P33261 whole entry, looked up): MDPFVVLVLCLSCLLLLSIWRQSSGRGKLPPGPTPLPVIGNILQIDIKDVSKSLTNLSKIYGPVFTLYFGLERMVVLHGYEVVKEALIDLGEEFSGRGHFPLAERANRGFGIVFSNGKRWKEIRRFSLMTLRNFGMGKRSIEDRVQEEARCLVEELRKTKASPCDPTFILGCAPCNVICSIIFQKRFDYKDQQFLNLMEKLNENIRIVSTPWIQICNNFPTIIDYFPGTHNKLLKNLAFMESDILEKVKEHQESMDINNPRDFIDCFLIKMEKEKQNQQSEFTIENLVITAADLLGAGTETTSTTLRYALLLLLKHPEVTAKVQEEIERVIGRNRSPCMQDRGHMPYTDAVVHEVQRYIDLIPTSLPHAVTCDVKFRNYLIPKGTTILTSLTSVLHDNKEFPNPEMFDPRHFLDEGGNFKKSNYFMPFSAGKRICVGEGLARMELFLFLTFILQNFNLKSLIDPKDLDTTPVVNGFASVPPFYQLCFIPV
CYP2C19 inhib – blockers of cytochrome P450 2C19 activity – biochemical, luminescence, ADME assay, primary screen. P33261. inhibition, % at 5 µM. 96,000 compounds, 21% hits. CYP2C19 Supersomes, luciferin-H EGE luminescence, 30 min;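 active = CYP2C19 inhibition above a set limit at 5 µM in the primary screen, cut at about 50% in these data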
Cav32 inh – Cav3.2 calcium influx blockers – cell-based, Fluo-4 calcium fluorescence, FDSS, MLSMR library, primary screen; Voltage-dependent T-type calcium channel subunit alpha-1H (Homo sapiens), O95180; Cav3.2-expressing cells; active compounds read low; B-score at 10 µM; 100,000 compounds, 4% hits;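 active = single-dose well whose peak fluorescence ratio is a statistical outlier from its plate by either plate-standardised score or position-corrected B-score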
Rev-RRE block – HIV-1 Rev-RRE binding inhibitors, primary screen, biochemical, FRET, protein-RNA interaction | P05866 | 97,000 compounds, 0.79% hits | AID 704, 2007 | inhibition, % at 8 µM | Rev peptide-RRE RNA binding;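 active = inhibition above the screen-wide mean plus 3 SD, cut at about 35% in these data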
Target sequence (P05866 whole entry, looked up): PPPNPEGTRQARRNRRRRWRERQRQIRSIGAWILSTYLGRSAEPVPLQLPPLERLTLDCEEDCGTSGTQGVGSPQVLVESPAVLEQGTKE
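Test system: Cy5-tagged RRE RNA duplex with fluorescein-tagged Rev peptide | Read-out: % inhibition of FRET ratio versus controls | Probe or stimulus: Labelled Rev peptide | Incubation: 5 min RNA-compound premix plus 15 min binding step, 25 °C | Technique: FRET fluorescence readout | Benchmarks: DMSO low control, neomycin B high control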
CYP2C9 act – human CYP2C9 activators, primary screen, biochemical, luminescence. Cytochrome P450 2C9 (Homo sapiens), P11712. recombinant CYP2C9, luciferin-H conversion; active compounds read high; factor 1 = untreated enzyme, 0 = blocked. activation factor at 5 µM. 96,000 compounds, 1.4% hits;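 active = activation factor of 2 or more for CYP2C9 at a 5 µM dose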
Hits are given with their value; . = inactive; / = no result given. In the library only some 27% were active in any assay of this set; here they are far more common.

SMILES | CYP2C9 inhib | CYP2C19 activ | CYP2C19 inhib | Cav32 inh | Rev-RRE block | CYP2C9 act
CCCOc1ccccc1NC(=O)c1c(-c2ccccc2)noc1C | . | . | . | -4.84 | . | .
Cc1nc(C2CC(=O)OC23CCCCC3)cs1 (configuration not stated) | . | . | 78 | . | . | .
Cc1oc(-c2ccccc2)cc1C(=O)Nc1cccc2ccccc12 | . | . | . | -5 | . | .
CCC(=O)c1ccc(OCC(=O)N2CCc3cc(OC)c(OC)cc3C2)cc1 | . | . | . | . | . | .
O=C1CC(CCC(=O)NC2CC2)c2ccccc2N1 (configuration not stated) | . | . | . | . | . | .
O=c1cc(CSc2ccc(S(=O)(=O)N3CCCCC3)cn2)nc2sccn12 | 79.7 | . | 65.9 | . | . | .
COc1cc(OC)cc(-n2nnnc2SCC(=O)NC2CCCC2)c1 | . | . | . | . | . | 3.1
Cc1ccc(NC(=O)c2ccccc2)cc1 | . | . | . | . | . | .
Cc1cccc(NC(=O)CCNS(=O)(=O)c2cccc3nsnc23)c1 | . | . | 67 | . | / | .
Cc1noc(/C=C/c2ccco2)c1S(=O)(=O)N1CCC(C(=O)NCc2ccco2)CC1 | . | . | . | . | . | .
CCOC(=O)CSc1ccc2nnc(-c3ccccc3)n2n1 | . | . | . | / | / | .
COc1ccc(S(=O)(=O)Cc2ccc(C(=O)N3CCN(c4ccccn4)CC3)o2)cc1 | 81 | . | . | . | . | .
O=C(Nc1nc2ccccc2[nH]1)C1CCN(S(=O)(=O)c2cccs2)CC1 | . | . | . | . | . | .
CCCCOc1ccccc1C1NC(=O)NC(C)=C1C(=O)OCCOCC (configuration not stated) | 75 | . | 70 | . | . | .
COc1ccc(C2CC(C(F)(F)F)n3ncc(C(=O)Nc4c(C)n(C)n(-c5ccccc5)c4=O)c3N2)cc1 (configuration not stated) | / | / | / | . | . | /
CCCn1c2ccccc2c2nnc(SC(CC)C(=O)Nc3sc4c(c3C#N)CCCC4)nc21 (configuration not stated) | 89 | . | 70 | . | . | .
Cc1nn(C(=O)c2ccccc2)c2c1C(=O)CC(C)(C)C2 | 69 | . | 80 | . | . | .
Cc1c(NC(=O)COC(=O)Cc2ccc(Cl)cc2)c(=O)n(-c2ccccc2)n1C | . | . | . | . | / | .
Cc1ccc2nsnc2c1S(=O)(=O)NCc1ccc2c(c1)OCO2 | / | / | / | . | . | /
COc1cccc(C(=O)Nc2nnc(-c3cccs3)o2)c1 | . | . | . | / | . | .
Cc1ccc(-c2cc(-c3nnc(SCC(=O)NCC(C)C)n3N)c3ccccc3n2)cc1 | 78 | . | . | / | . | .
CC1=CC(=C2C(=O)c3ccccc3C2=O)C=C(C)N1Cc1ccco1 | 68 | . | 51 | / | . | .
CN(C(=O)c1coc(=O)c2ccccc12)c1ccc(F)cc1 | 59 | . | . | / | . | .
CCN(CCCNC(=O)C1CCC(=O)N1Cc1ccc(F)cc1)c1cccc(C)c1 (configuration not stated) | . | . | . | . | . | .
COc1ccc(OC)c(C(=O)CSc2nnc(-c3ccc(OC)c(OC)c3)o2)c1 | . | . | . | . | . | .
SMILES | CYP2C9 inhib | CYP2C19 activ | CYP2C19 inhib | Cav32 inh | Rev-RRE block | CYP2C9 act
O=C(CSCc1ccc(Br)cc1)N1CCOCC1 | . | . | 93.7 | . | . | .
CCC(=O)Nc1nc2c(OC)ccc(OC)c2s1 | . | . | . | . | . | .
CCOc1ccc(OCc2ccc(C(=O)Nc3ccc(Cl)cn3)o2)cc1 | . | . | . | . | . | .
Cc1ccc(S(=O)(=O)/N=C(\CSC(N)=O)Nc2ccccc2)cc1 | . | . | . | . | . | .
CCOc1cc(NC(=O)c2ccccn2)c(OCC)cc1NC(=O)CC(C)C | . | . | . | . | . | .
COc1ccc(CCNc2nncc(=O)[nH]2)cc1OC | . | . | . | . | . | .
Cc1cc(C)c(S(=O)(=O)N(C2=NCCS2)S(=O)(=O)c2c(C)cc(C)cc2C)c(C)c1 | / | / | / | . | . | /
Cc1nc2c(F)c(F)c(C(F)(F)F)c(F)c2[nH]1 | . | . | 61 | . | / | .
O=C1c2ccccc2NC(c2ccccn2)N1c1ccccc1F (configuration not stated) | / | / | / | . | . | /
COC(=O)c1nc2nc(C)cc(=O)n2[nH]1 | . | . | . | . | . | .
Cc1c(N2C(=O)CSC23C(=O)Nc2ccccc23)c(=O)n(-c2ccccc2)n1C (configuration not stated) | . | . | . | . | . | .
Cc1cccc(NC(=O)CN2NS(=O)(=O)c3ccccc3C2=O)c1 | 59.0 | . | . | . | . | .
COc1ccc(N2CCN(C(=O)CSc3nnc4c5cc(C)ccc5n(C)c4n3)CC2)cc1 | 56 | . | 81 | . | . | .
CCOC(=O)c1[nH]c2ccccc2c1NC(=O)c1ccc(Br)o1 | / | / | / | . | . | /
COc1ccc(N2C(C(C)=O)=NN(c3ccccc3)C2c2cccs2)cc1 (configuration not stated) | 56.0 | . | . | . | . | .
CCn1c(SCC(=O)N2CCCc3ccccc32)nnc1-c1cccs1 | . | . | . | . | . | .
O=C(Nc1nc2ccc(S(=O)(=O)N3CCCC3)cc2s1)c1cccs1 | . | . | . | . | . | .
Cc1csc(N(C)C(=O)CSc2nnc(COc3cccc4ccccc34)o2)n1 | . | . | . | . | . | .
C[N+]1(CC(=O)Nc2ccccc2Cl)CCN(C(=O)c2cccs2)CC1 | . | . | . | . | . | .
CCOC(=O)c1sc(NC(=O)CN(CC(C)C)CC(C)C)c(C(=O)OCC)c1C | 62 | . | . | . | . | .
COCCNC(=O)CSc1nc(-c2ccccc2)c(-c2ccccc2)o1 | 71 | . | 82 | / | . | .
CCOC(=O)c1cc(C)n(Cc2ccc(OCC)c(OC)c2)c1C | 59.4 | . | . | . | . | .
Cc1cc(C)c(C(N)=O)c(NCCc2ccccc2)n1 | . | . | 56 | . | . | .
C=CCNC(=S)NNC(=O)COc1cccc(Cl)c1 | . | . | 60 | . | . | .
